Test results: ChEMBL document CHEMBL4706728, “Discovery of a Highly Selective and Potent TRPC3 Inhibitor with High Metabolic Stability and Low Toxicity” (ACS Med Chem Lett, 2021)
Each block holds one molecule with its values, some of them ahead of it. Active and inactive are the calls of the source. No cut-off for these calls is given here.

Assays:
[1] = molecular target: T1, Short transient receptor potential channel 3 (Homo sapiens) (UniProt Q13507); experiment: Inhibition of human TRPC3 expressed in HEK293 cells assessed as inhibition of GSK170-induced current at 10 uM in absence of extracellular calcium by whole cell patch-clamp method relative to control; assay type: cell-based
T1 sequence (whole entry): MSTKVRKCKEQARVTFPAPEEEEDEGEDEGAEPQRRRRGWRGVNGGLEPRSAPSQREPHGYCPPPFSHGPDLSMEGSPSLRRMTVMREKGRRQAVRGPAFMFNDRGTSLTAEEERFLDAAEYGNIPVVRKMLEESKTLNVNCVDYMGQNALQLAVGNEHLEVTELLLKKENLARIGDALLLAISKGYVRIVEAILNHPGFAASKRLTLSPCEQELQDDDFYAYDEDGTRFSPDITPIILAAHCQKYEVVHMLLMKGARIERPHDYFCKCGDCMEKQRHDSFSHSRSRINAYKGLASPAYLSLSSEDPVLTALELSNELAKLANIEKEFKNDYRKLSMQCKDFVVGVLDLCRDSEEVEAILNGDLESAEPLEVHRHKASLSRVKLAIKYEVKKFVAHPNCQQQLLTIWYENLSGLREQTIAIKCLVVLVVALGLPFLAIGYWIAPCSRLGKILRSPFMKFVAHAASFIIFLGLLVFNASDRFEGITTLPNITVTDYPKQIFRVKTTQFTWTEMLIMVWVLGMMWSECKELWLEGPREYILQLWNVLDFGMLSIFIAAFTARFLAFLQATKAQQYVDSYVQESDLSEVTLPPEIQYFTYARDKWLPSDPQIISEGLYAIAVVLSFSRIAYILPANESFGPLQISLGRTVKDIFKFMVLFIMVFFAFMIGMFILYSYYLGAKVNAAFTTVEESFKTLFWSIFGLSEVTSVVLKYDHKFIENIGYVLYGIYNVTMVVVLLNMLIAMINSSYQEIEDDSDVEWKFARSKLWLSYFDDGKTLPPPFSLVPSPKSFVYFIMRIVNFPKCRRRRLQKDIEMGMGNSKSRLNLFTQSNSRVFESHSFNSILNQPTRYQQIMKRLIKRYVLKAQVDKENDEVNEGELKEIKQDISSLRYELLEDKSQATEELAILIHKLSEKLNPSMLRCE
Procedure, shortened: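 Human TRPC3 transiently expressed in HEK293 cells; whole-cell patch clamp with Ca2+-free solutions. Channel activated by GSK1702934A, then test compound at 10 μM perfused with the agonist. Inhibition expressed as percentage of the agonist-evoked current; mean ± SD, n cells per compound.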

[2] = Toxicity in NSG/ICR mouse assessed as mortality at 200 mg/kg, ip administered once daily for 5 days measured within 48 hrs; assay type: organism-based; settings: in vivo, dose 200 mg/kg/day
Procedure, shortened: (§1)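 Mice (n = 5 per group) dosed at 200 mg/kg by intraperitoneal injection once daily for 5 consecutive days. Survival monitored. Body weight expressed as mean percent change ± SD relative to weight at the start of treatment (day 0), with 15% weight loss as the reference line.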

Hippocampal neurone = experiment: Neuroprotective activity in Sprague-Dawley rat primary hippocampal neurons assessed as reduction in Abeta-induced dendrites damage at 0.25 to 1 uM incubated for 16 hrs by MAP2 staining based assay; assay type: functional, tissue-based; settings: dose 0.25-1 µM
Procedure, shortened: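 Primary hippocampal neurons from E17 rat embryos, used at 14 DIV. Treated for 16 h with naturally secreted Aβ-containing 7PA2 conditioned medium (CHO medium as control), alone or with test compound at several concentrations. Neurons then immunostained for MAP2 with DAPI, and dendritic length quantified.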

[3] = molecular target: T2, Short transient receptor potential channel 3 (Homo sapiens, UniProt Q13507); experiment: Inhibition of human TRPC3 expressed in HEK293 cells assessed as inhibition of GSK170-induced current in absence of extracellular calcium by whole cell patch-clamp method; assay type: cell-based
T2 sequence (Q13507 whole entry): T1 sequence (whole entry)
Procedure, shortened: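 Whole-cell patch clamp of hTRPC3 in transfected HEK293 cells, Ca2+-free solutions, currents activated by 1 μM GSK1702934A. Inhibitor at a range of concentrations perfused with agonist. Each concentration tested on independent cells and normalized to that cell's maximum current to avoid tachyphylaxis. Dose–response fitted for IC50; mean ± SD.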

[4] = Metabolic stability in human liver microsomes assessed as half life at […] measured up to 240 mins in presence of NADPH regeneration system by LC-MS analysis; assay type: ADME, Microsome
ORAI1/STIM1 = ORAI1/STIM1 (Homo sapiens, UniProt Q96D31+Q13586); experiment: Inhibition of STIM/Orai1 (unknown origin) expressed in HEK293 cells assessed as reduction in thapsigargin-induced Ca2+ influx at 10 uM in presence of Ca2+ by whole cell patch clamp method; assay type: cell-based; settings: hek293, 10 µM
Sequence of ORAI1/STIM1 (Q96D31 whole entry): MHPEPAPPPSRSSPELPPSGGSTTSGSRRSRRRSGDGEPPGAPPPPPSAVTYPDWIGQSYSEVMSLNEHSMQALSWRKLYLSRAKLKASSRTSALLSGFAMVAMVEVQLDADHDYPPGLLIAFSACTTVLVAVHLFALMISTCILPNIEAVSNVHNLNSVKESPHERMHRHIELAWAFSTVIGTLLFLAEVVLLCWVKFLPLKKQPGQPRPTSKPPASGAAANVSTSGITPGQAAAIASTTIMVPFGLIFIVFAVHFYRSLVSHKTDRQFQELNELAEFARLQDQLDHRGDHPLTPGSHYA
Sequence of ORAI1/STIM1 (Q13586 whole entry): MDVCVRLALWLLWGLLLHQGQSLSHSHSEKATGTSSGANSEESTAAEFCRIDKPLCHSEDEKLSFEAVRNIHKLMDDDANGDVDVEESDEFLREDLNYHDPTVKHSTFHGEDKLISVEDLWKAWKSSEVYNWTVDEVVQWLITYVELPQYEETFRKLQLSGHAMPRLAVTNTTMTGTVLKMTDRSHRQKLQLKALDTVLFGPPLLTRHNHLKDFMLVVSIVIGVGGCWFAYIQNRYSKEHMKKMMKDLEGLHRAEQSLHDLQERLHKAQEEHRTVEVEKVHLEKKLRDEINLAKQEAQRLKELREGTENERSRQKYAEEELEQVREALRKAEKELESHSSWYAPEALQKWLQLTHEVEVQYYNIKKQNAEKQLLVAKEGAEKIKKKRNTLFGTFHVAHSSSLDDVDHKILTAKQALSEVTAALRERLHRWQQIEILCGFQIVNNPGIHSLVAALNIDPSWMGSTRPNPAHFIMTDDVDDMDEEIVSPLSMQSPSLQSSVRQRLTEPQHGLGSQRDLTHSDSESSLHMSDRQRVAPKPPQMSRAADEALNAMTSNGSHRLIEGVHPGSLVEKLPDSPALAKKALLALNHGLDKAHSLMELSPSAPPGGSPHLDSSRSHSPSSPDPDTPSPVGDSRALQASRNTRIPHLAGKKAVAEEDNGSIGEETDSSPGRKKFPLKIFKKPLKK

[5] = molecular target: T1, Short transient receptor potential channel 3 (Homo sapiens); experiment: Inhibition of human TRPC3 expressed in HEK293 cells assessed as inhibition of OAG-induced current at 0.001 to 10 uM by whole cell patch-clamp method; assay type: cell-based; settings: dose 0.001-10 µM
Procedure, shortened: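 Whole-cell recordings of hTRPC3 expressed in HEK293 cells, channel activated by 1-oleoyl-2-acetyl-sn-glycerol (membrane-permeable diacylglycerol analogue) instead of GSK1702934A. Inhibitor at a range of concentrations co-perfused with agonist to build a dose–response profile.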

[6] = Metabolic stability in rat liver microsomes assessed as half life at […] measured up to 240 mins in presence of NADPH regeneration system by LC-MS analysis; assay type: ADME, Microsome
[7] = molecular target: T3, Short transient receptor potential channel 3 (Mus musculus, UniProt Q9QZC1); experiment: Inhibition of mouse TRPC3 expressed in HEK293 cells assessed as inhibition of Ca2+ influx by whole cell patch-clamp method; assay type: cell-based
T3 sequence (Q9QZC1 whole entry): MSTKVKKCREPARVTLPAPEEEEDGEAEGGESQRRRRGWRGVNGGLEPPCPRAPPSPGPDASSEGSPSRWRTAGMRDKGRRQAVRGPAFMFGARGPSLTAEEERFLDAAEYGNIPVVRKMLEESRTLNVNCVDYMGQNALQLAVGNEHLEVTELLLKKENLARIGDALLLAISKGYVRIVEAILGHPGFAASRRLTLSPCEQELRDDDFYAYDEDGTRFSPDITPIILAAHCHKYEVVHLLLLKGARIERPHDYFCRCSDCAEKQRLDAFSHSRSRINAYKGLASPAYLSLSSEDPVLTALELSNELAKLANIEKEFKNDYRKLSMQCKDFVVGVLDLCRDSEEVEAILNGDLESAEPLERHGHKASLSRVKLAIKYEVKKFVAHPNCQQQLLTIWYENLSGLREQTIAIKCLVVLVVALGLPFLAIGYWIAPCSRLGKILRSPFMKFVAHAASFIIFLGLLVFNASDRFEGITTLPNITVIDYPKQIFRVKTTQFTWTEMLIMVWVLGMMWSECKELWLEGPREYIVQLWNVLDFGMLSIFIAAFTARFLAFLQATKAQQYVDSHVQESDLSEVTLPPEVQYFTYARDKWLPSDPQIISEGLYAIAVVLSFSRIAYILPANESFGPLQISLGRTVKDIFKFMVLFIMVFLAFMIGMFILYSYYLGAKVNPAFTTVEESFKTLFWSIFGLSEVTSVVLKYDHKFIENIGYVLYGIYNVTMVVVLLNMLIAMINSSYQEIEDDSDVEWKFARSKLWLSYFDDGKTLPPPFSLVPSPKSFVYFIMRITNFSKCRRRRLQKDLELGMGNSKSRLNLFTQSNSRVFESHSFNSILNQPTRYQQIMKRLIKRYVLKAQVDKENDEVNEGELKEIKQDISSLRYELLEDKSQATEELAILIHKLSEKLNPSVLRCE

[8] = Toxicity in NSG/ICR mouse assessed as body weight loss at 200 mg/kg, ip administered once daily for 5 days; assay type: organism-based; settings: in vivo, 120 h, dose 200 mg/kg/day, time 5 day; procedure, shortened: as §1
[9] = Metabolic stability in mouse liver microsomes assessed as half life at […] measured up to 240 mins in presence of NADPH regeneration system by LC-MS analysis; assay type: ADME, Microsome
[10] = Toxicity in NSG/ICR mouse assessed as survival at 200 mg/kg, ip administered once daily for 5 days; assay type: organism-based; settings: NSG/ICR, in vivo, dose 200 mg/kg/day, time 5 day; procedure, shortened: as §1
[11] = molecular target: T2, Short transient receptor potential channel 3; experiment: Inhibition of human TRPC3 expressed in HEK293 cells assessed as inhibition of GSK170-induced current in presence of 2 mM extracellular calcium by whole cell patch-clamp method; assay type: cell-based
Procedure, shortened: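 hTRPC3 in HEK293 cells, whole-cell patch clamp with 2 mM extracellular Ca2+. Currents elicited by 1 μM GSK1702934A and challenged with a range of inhibitor concentrations by perfusion. Each concentration tested on separate cells and normalized to the cell's maximum amplitude. Dose–response curve built from the data; mean ± SD.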

inhibition [1]: inactive
SMILES: CCOC(=O)c1cnn(-c2ccc(-n3cc(Cl)ccc3=O)cc2)c1C(F)(F)F

SMILES: CCNC(=O)c1cnn(-c2ccc(NC(=O)C(Cl)=C(Cl)Cl)cc2)c1C(F)(F)F
mortality at 48 h [2]: 100%

inhibition [1]: 84%
SMILES: CCNC(=O)c1cnn(-c2ccc(-n3ccc(Cl)cc3=O)cc2)c1C(F)(F)F

inhibition [1]: 71%
SMILES: CCOC(=O)c1cnn(-c2ccc(-n3ccc(Cl)cc3=O)cc2)c1C(F)(F)F

inhibition [1]: inactive
SMILES: CCNS(=O)(=O)c1cnn(-c2ccc(-n3ccc(Cl)c(Cl)c3=O)cc2)c1C(F)(F)F

inhibition [1]: inactive
SMILES: CCNC(=O)c1cnn(-c2ccc(-n3ccc(Cl)c(F)c3=O)cc2)c1C(F)(F)F

SMILES: CCOC(=O)c1cnn(-c2ccc(NC(=O)C(Cl)=C(Cl)Cl)cc2)c1C(F)(F)F
Activity (Hippocampal neurone): Active
IC50 [3]: 0.53 µM
half-life [4]: < 15 min
inhibition (INH) (ORAI1/STIM1): Active
inhibition [5]: Active
half-life [6]: < 15 min
IC50 [7]: 0.7 µM
Activity [8]: 15%
inhibition [1]: 91%
half-life [9]: < 15 min
survival at 120 h [10]: 80%
IC50 [11]: 0.47 µM

inhibition [1]: inactive
SMILES: CCOC(=O)c1cnn(-c2ccc(-n3ccccc3=O)cc2)c1C(F)(F)F

inhibition [1]: inactive
SMILES: CCOC(=O)c1cnn(-c2ccc(-n3cc(Cl)cc(Cl)c3=O)cc2)c1C(F)(F)F
